Screening data (PubChem)
This is a sample that favours compounds with a hit; in the whole collection about 4.9% have one here.
STAT1 inh: reduces IFN-gamma driven STAT1 reporter signal | 200,000 tested, 0.35% active | NIH 3T3 STAT1-luciferase reporter, luminescence | AID 920 | inhibition, % at 5.5 µM;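 active means inhibition above a set limit, the mean inhibition across all tested compounds plus 3 SD, cut at about 34% in these data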;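 further: 0% = IFN-gamma with DMSO and 100% = IFN-gamma with 300 µM nifuroxazide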
STAT1 act: increases IFN-gamma driven STAT1 reporter signal; activation (% of control), % at 5.5 µM; 200,000 tested, 2.6% active; NIH 3T3 STAT1-luciferase reporter, luminescence; 100% = IFN-gamma alone, no compound;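 active means activation above the screen-wide mean activation plus 3 SD, cut at about 130% in these data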;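 further: raw ratio to IFN-gamma control signal so 100% means no change and 0% no light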
APP 5'UTR act: APP 5'UTR luciferase reporter activation; SH-SY5Y APP 5'UTR luciferase reporter, luminescence; zero percent = DMSO vehicle wells; activation, % at 2 µM; 190,000 tested, 1% active;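 active means activation above a set limit, based on mean plus 3 SD of controls, cut at about 140% in these data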
STAT3 inh: inhibitors of IL-6 induced STAT3 signaling; U3A cells, IL-6 STAT3-luciferase reporter, luminescence; host cell line lacks STAT1; inhibition, % at 5.5 µM; 190,000 tested, 0.89% active; AID 862;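 active means inhibition above the mean inhibition across all screened compounds plus 3 SD, cut at about 44% in these data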;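 further: 0% = DMSO only wells and 100% = 100 µM nifuroxazide control wells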
NF-kB expr up: compounds increasing NF-kB expression in human neuronal cells; 190,000 tested, 1.6% active; fold change at 12.5 µM; NF-kB reporter expression; active compounds read high; in the data active means fold change above about 3.3
STAT3 activator: STAT3 signaling activation | activation (% of control), % at 5.6 µM | U3A cells, IL-6 STAT3-luciferase reporter, luminescence; 100% = signal with IL-6 EC80 alone | 190,000 tested, 0.91% active;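 active means activation above the screen-wide mean of compound activation plus 3 SD, cut at about 130% in these data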;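 further: 0% = background luminescence of wells with medium and substrate only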
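Material: STAT3-luciferase reporter U3A cells. Controls: IL-6-treated wells, 100% activation. Read-out: % activation versus median of IL-6-stimulated wells. Probe or stimulus: IL-6 stimulus at 33 ng/mL final. Timing: compound 1 h, then IL-6 6 h at 37 °C. Signal: reporter luminescence signal.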
Active calls of the source: *.

CC1=NN(c2nc(-c3ccc(C)cc3)cs2)C(=O)C1N=Nc1ccccc1O (configuration not stated) was read as STAT1 inh -10.4, STAT1 act 107.7, APP 5'UTR act -51.9, STAT3 inh -2.1, NF-kB expr up 1.75 and STAT3 activator 103.8.
`Cc1cccc(Oc2ccc(Cl)cc2N)c1` gave STAT1 inh -13.0, STAT1 act 112.5, APP 5'UTR act 20.0, STAT3 inh 13.2, NF-kB expr up 1.71 and STAT3 activator 95.6.
For O=[N+]([O-])c1cccc(CSc2nc3ccccc3[nH]2)c1 the results were STAT1 inh -3.4, STAT1 act 103.1, APP 5'UTR act 12.7, STAT3 inh 6.6, NF-kB expr up 1.13 and STAT3 activator 90.5.
`O=C(c1ccc(-c2ccc([N+](=O)[O-])cc2Cl)o1)N1CCOCC1` gave STAT1 inh -34.9, STAT1 act 132.8*, APP 5'UTR act 24.6, STAT3 inh -16.3, NF-kB expr up 1.9 and STAT3 activator 112.8.
Screening c1ccc(OCc2nc(-c3ccncc3)no2)cc1 returned STAT1 inh -27.1, STAT1 act 123.0, APP 5'UTR act 24.1, STAT3 inh 5.5, NF-kB expr up 1.23 and STAT3 activator 97.2.
For Cc1ccc(-c2cc(C(F)(F)F)n3nc(C(=O)NCCCn4ccnc4)cc3n2)cc1C the results were STAT1 inh -0.8, STAT1 act 100.8, APP 5'UTR act 1.2, STAT3 inh 7.0, NF-kB expr up 0.83 and STAT3 activator 98.2.
`Cc1cccc(-c2nc(=S)c3c(n2Cc2ccco2)CCCC3)c1` gave STAT1 inh 4.2, STAT1 act 96.2, APP 5'UTR act -2.1, STAT3 inh 0.7, NF-kB expr up 0.98 and STAT3 activator 104.6.
O=C(/C=C/c1cccc(Oc2ccccc2)c1)N1CCOCC1 was read as STAT1 inh -42.5, STAT1 act 139.2*, APP 5'UTR act 144.9*, STAT3 inh 2.3, NF-kB expr up 2.61 and STAT3 activator 101.4.
Screening Cn1cc(/C=C/C(=O)c2ccccc2)c2ccccc21 returned APP 5'UTR act 200.4*.
COc1cc(SC)ccc1C(=O)NCCOc1ccc(F)cc1 was read as STAT1 inh -39.7, STAT1 act 135.4*, APP 5'UTR act 52.6, STAT3 inh 3.2, NF-kB expr up 3.18 and STAT3 activator 97.2.
`Cc1nc2cc(NC(=O)NCCC3=CCCCC3)ccc2o1` gave STAT1 inh -34.1, STAT1 act 131.5*, APP 5'UTR act 69.7, STAT3 inh -7.0, NF-kB expr up 1.95 and STAT3 activator 109.8.
For COc1ccc(OC)c(N/C(C)=C/C(=O)c2ccccc2)c1 the results were STAT1 inh -38.4, STAT1 act 133.7*, APP 5'UTR act 77.1, STAT3 inh -8.2, NF-kB expr up 1.06 and STAT3 activator 107.0.
`O=C(CCS(=O)(=O)c1cccs1)NC1CCCCCC1` gave STAT1 inh -33.6, STAT1 act 130.4*, APP 5'UTR act 16.2, STAT3 inh -9.4, NF-kB expr up 1.9 and STAT3 activator 110.0.
For CC(C(=O)O)c1ccc(N2Cc3ccccc3C2=O)cc1 (configuration not stated) the results were STAT1 inh -49.1, STAT1 act 144.7*, APP 5'UTR act 74.3, STAT3 inh 29.8, NF-kB expr up 6.15* and STAT3 activator 75.7.
`O=C(Cc1ccc([N+](=O)[O-])cc1)N1N=C(C2CC2)CC1(O)C(F)(F)F` (configuration not stated) gave STAT1 inh 3.8, STAT1 act 94.7, APP 5'UTR act 1.7, STAT3 inh 11.9, NF-kB expr up 1.16 and STAT3 activator 96.8.
`COc1ccc2c(CC(=O)N3CCc4ccccc43)coc2c1` gave STAT1 inh -29.4, STAT1 act 126.9, APP 5'UTR act 142.1*, STAT3 inh 4.2, NF-kB expr up 4.91* and STAT3 activator 101.3.
`Cc1cc(C(=O)Nc2cccc(C(=O)O)c2)c(C)o1` gave STAT1 inh 9.8, STAT1 act 91.0, APP 5'UTR act 12.4, STAT3 inh -17.2, NF-kB expr up 1.23 and STAT3 activator 112.7.
`O=C(Nc1ccc2sccc2c1)c1cccc(N2C(=O)CCC2=O)c1` gave STAT1 inh -42.5, STAT1 act 139.9*, APP 5'UTR act 12.8, STAT3 inh -11.7, NF-kB expr up 1.95 and STAT3 activator 109.1.
Screening O=C1c2cccc3c(N4CCCCC4)ccc(c23)C(=O)N1CCO returned STAT1 inh -34.7, STAT1 act 131.3*, APP 5'UTR act 58.8, STAT3 inh 12.4, NF-kB expr up 1.55 and STAT3 activator 94.9.
Screening Cc1c(Cl)cccc1NC(=S)N1CCN(Cc2ccc3c(c2)OCO3)CC1 returned STAT1 inh -2.7, STAT1 act 102.4, APP 5'UTR act -1.8, STAT3 inh -0.5, NF-kB expr up 1.15 and STAT3 activator 102.3.
For COc1cccc(NC(=O)c2ccc(CN3CCOCC3)cc2)c1 the results were STAT1 inh -33.9, STAT1 act 130.6*, APP 5'UTR act 69.2, STAT3 inh 4.9, NF-kB expr up 2.02 and STAT3 activator 96.5.
Screening COc1ccc2cc(C3OCCO3)c(Cl)nc2c1 returned STAT1 inh -31.1, STAT1 act 126.7, APP 5'UTR act 86.3, STAT3 inh 19.1, NF-kB expr up 2.85 and STAT3 activator 89.2.
Clc1cc(Sc2ccc(Br)cc2)nnc1-c1ccccc1 was read as STAT1 inh 1.9, STAT1 act 98.3, APP 5'UTR act -4.5, STAT3 inh -47.5, NF-kB expr up 0.78 and STAT3 activator 138.5*.
Screening Cc1ccc(NC(=O)n2ccc(-c3ccc(-n4ccnc4)cc3)n2)cc1 returned STAT1 inh -39.5, STAT1 act 135.3*, APP 5'UTR act 96.5, STAT3 inh -7.3, NF-kB expr up 2.31 and STAT3 activator 109.1.
Screening CC(=O)c1c(C)[nH]c(C(=O)OCC(=O)c2c(N)n(C)c(=O)n(C)c2=O)c1C returned STAT1 inh -2.0, STAT1 act 100.5, APP 5'UTR act 6.8, STAT3 inh 17.7, NF-kB expr up 1.11 and STAT3 activator 91.1.
CC(=O)Nc1ccc2nc(NC(=O)C(Cl)(Cl)Cl)sc2c1 was read as STAT1 inh -18.6, STAT1 act 114.6, APP 5'UTR act -6.0, STAT3 inh -2.0, NF-kB expr up 1.35 and STAT3 activator 107.0.
For O=C(NCC1CCCO1)c1onc(CSc2cccc3ccccc23)c1C(=O)O (configuration not stated) the results were STAT1 inh 9.3, STAT1 act 91.7, APP 5'UTR act 10.9, STAT3 inh 0.0, NF-kB expr up 1.06 and STAT3 activator 101.1.
`O=C(NC(=O)c1ccc(Cl)cc1)OC1CCCCC1` gave STAT1 inh -10.7, STAT1 act 109.4, APP 5'UTR act 10.4, STAT3 inh -10.5, NF-kB expr up 0.98 and STAT3 activator 108.9.
